# Most compounds without a hit are left out; they make up all but 12% or so of the library.
# ROMK mod: modulators of human ROMK potassium channel; Tet-inducible ROMK, thallium flux fluorescence; actives lie on both sides; B-score at 10 µM; 2% of 130,000 active; AID 1918;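 active = signal ratio slope over the read window, or its plate-corrected B-score, at least 3 SD from the plate mean, either direction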;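 also: B-score of the F/F0 ratio slope over 7 to 12 s after thallium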
# Diaph inh CS: diaphorase inhibition or chemical oxidation counter-screen; diaphorase resazurin-to-resorufin fluorescence, NADH, 16 min; bacterial (C. kluyveri) enzyme, not human; inhibition, % at 20 µM; 0.69% of 190,000 active; AID 1217;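 active = primary screen inhibition at 20 µM above a set limit, cut at about 50% in these data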;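 also: plate controls were DMSO with full reaction for no effect and wells lacking NADH for full effect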
#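 Assay system: diaphorase enzyme from Clostridium kluyveri; Input: enzyme working solution with 0.14 U/mL diaphorase; Timing: 16 min at room temperature; Technique: resorufin fluorescence, excitation 544 nm, emission 590 nm; Benchmarks: positive control minus NADH, DMSO neutral control.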
# Lmaj promast: inhibitors of Leishmania major promastigote growth; Leishmania major promastigotes, resazurin fluorescence viability; inhibition, % at 10 µM; 9% of 200,000 active; AID 1063; in the data active = inhibition above about 50%;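 also: promastigotes grown with compound for 44 hours at 28 °C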
# Diaph act CS: activates diaphorase or chemically reduces, flagging diaphorase assay artifacts. activation factor at 20 µM. 0.005% of 190,000 active. Diaphorase/resazurin coupled assay, resorufin fluorescence, 16 min; stronger effect = higher value; 1 = vehicle wells, 0 = NADH-free wells. AID 1229;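 active = diaphorase activity raised at least twofold by the compound at 20 µM; inactive = activation factor below 2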
#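 System – purified diaphorase enzyme from Clostridium kluyveri · Input – enzyme 0.07 U/mL final · Also added – final NADH 0.114 mM, resazurin 0.1 mM · Measured by – fluorescence of resorufin, 544 nm excitation, 590 nm emission · Timing – 16 min enzyme reaction, ambient temperature · Measure – resorufin increase flagging diaphorase activators or reducers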
# Cl transport mod: modulates chloride dependent transport by human KCC2; Q9H2X9; KCC2 cells, thallium flux FluoZin-2 fluorescence; B-score of Tl+ flux slope (higher = more flux/activation; lower = inhibition) at 10 µM; 2.2% of 190,000 active; AID 1456;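 active = thallium flux slope and its plate-corrected score both differing from the plate sample mean at a set confidence after two filtering rounds, in either direction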;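 also: slope of fluorescence scaled to starting intensity during 10 to 20 s after thallium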
# WT yeast gro inh: growth inhibition of WT yeast, mitochondrial fusion screen; inhibition, % at 10 µM; 2.1% of 190,000 active; mitochondrial fusion phenotypic screen, WT strain; in the data active = inhibition above about 58%; tested in S. cerevisiae
# L major 1uM: inhibitors of Leishmania major promastigote growth, repeat at 1 uM; shares compounds with Lmaj promast; L. major promastigote growth, resazurin fluorescence, 48 h; inhibition, % at 1 µM; 13% of 1,100 active; AID 1258;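 active = inhibition above about 50% in both repeat tests, limit read from the data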
# * marks the source's active call; other numbers are inactive results; i = inactive; nt = not tested or not shown.
SMILES,ROMK mod,Diaph inh CS,Lmaj promast,Diaph act CS,Cl transport mod,WT yeast gro inh,L major 1uM
Cc1cc(/C=N/Nc2nc(N)ncc2[N+](=O)[O-])c(C)n1-c1ccccc1F,nt,nt,nt,nt,0.66,nt,nt
CCCc1nn(C)c(C(=O)Nc2cccc(Cl)c2)c1Cl,0.36,5,-11,0.9,0.64,5,nt
COC(=O)[C@@H]1CC[C@H](C)[C@@H](c2ccc(C)cc2)N1C(=O)c1ccc(/C=N/O[C@@H](C)CN2CCCCc3nc(C)c(C)cc32)cc1,1.1,0,100*,1,2.1,75*,-8
O=C(Nc1ccccc1)c1cc2n(n1)C(C(F)(F)F)CC(C1CC1)N2 (centres undefined),-0.15,16,7,0.8,-0.63,7,nt
CCOc1nc(NC(=O)NS(=O)(=O)Oc2cccc(Cl)c2)nc(-c2ccccc2)n1,0.034,6,-5,0.9,2.1,2,nt
C1CCC(C(CC2CCCCN2)C2CCCCC2)CC1 (centres undefined),nt,0,100*,1,-0.22,72,1
Brc1ccc(C2=CC(c3ccco3)n3nnnc3N2)cc1 (centres undefined),0.46,nt,nt,nt,1.8,nt,nt
Nc1nonc1C(=O)N/N=C/c1cccc([N+](=O)[O-])c1,nt,17,54*,0.8,0.58,-9,1
COc1cc2[nH]c3c(N4CCN(c5ccccn5)CC4)ncnc3c2cc1OC,0.28,8,100*,0.9,nt,7,-29
CCN(CC)CCC#CC(O)(c1ccccc1)c1ccccc1,-0.9,0,5,1,1.4,-11,nt
Cc1cc2c(c(/C=C/C(=O)c3ccccc3)c1)OC1(C=C2)Oc2ccccc2C(=O)N1C (centres undefined),0.0066,13,98*,0.9,1.1,0,25
CSc1nnc(-c2cc(-c3ccc(C)cc3)nc3ccccc23)o1,nt,1,64*,1,0.024,1,-9
COC(=O)c1ccc(Sc2nnnn2-c2ccccc2)c([N+](=O)[O-])c1,1.2,19,99*,0.8,-0.1,0,-1
CN1CCN(/N=C/c2ccc(-c3ccccc3)cc2)CC1,-1.1,-17,98*,1.2,-0.18,14,-23
CCN1CCC(NC(=O)Nc2cc(Cl)ccc2OC)CC1,0.033,-9,20,1.1,0.33,7,nt
Nc1nc(-c2cccs2)c(NC(=O)c2ccccc2)s1,nt,25,86*,0.8,0.78,-7,-8
O=C(c1ccccc1)N1CCCC(c2nc3c(nnn3Cc3ccccc3)c(=O)[nH]2)C1 (centres undefined),nt,1,5,1,-0.81,-11,nt
COCC(=O)N/N=C/c1ccc(Sc2nc3ccccc3s2)o1,0.4,13,81*,0.9,1.6,-2,-8
CCCCc1cc(O)c(CCCC)c(O)c1,-0.65,27,99*,0.7,-0.11,0,32
CCOc1ccc(CCNC(=O)CCS(=O)(=O)c2ccc(OC)cc2)cc1OCC,-0.052,0,0,1,0.97,-11,nt
O=C(CC(O)(c1ccccc1)C(F)(F)F)c1cccs1 (centres undefined),-0.67,9,3,0.9,-1.1,-9,nt
Cc1onc(-c2ccccc2Cl)c1-c1nc(-c2ccccn2)no1,-0.29,-1,75*,1,-0.75,44,15
Cc1cccc(C)c1NC(=O)/C(=C/c1ccco1)c1ccccc1,0.36,8,20,0.9,-0.035,0,nt
CC1=CC(C)(C)Nc2ccc(OC(=O)c3ccco3)cc21,nt,34,101*,0.7,nt,-5,2
Cc1c(-c2ccccc2)c(P(=O)(N2CCOCC2)N2CCOCC2)c2ccccn12,nt,14,55*,0.9,0.023,-2,-4
SMILES,ROMK mod,Diaph inh CS,Lmaj promast,Diaph act CS,Cl transport mod,WT yeast gro inh,L major 1uM
O=C(COc1ccccc1)Nc1cccc(-c2nnc(-c3ccccc3)o2)c1,nt,17,nt,0.8,nt,nt,nt
C(=N\N1CCN(Cc2cccc3ccccc23)CC1)/c1cccnc1,-0.12,-3,19,1,-0.37,-3,nt
Nc1ccc2nn(-c3cccc4ccccc34)nc2c1,-0.95,41,99*,0.6,-0.99,7,-9
c1ccc(Cn2nc(-c3ccccc3)nc2-c2ccccc2)cc1,-1.1,19,94*,0.8,-0.53,22,-9
COc1ccc(-c2ncccc2OC(=O)C23CC4CC(CC(C4)C2)C3)cc1,nt,22,13,0.8,-1,46,nt
C=CCC1(O)C(=O)N2C(=C1C(=O)OCC)c1ccc3ccccc3c1CC2(C)C (centres undefined),nt,6,53*,0.9,-0.052,35,-19
CC(C)Cn1nc(NS(=O)(=O)c2ccccc2)c2cc3ccccc3nc21,nt,14,37,0.9,0.19,3,nt
COCCCN(Cc1ccco1)C(=O)Cn1ncc2c(=O)oc3ccc(C)cc3c21,-0.67,nt,nt,nt,-1.5,nt,nt
O=S(=O)(/N=C(/Nc1ccc(F)c(F)c1F)c1ccccc1)c1ccccc1,nt,22,89*,0.8,-0.072,-22,-12
N#CC1=C(N)C(C#N)(C#N)C(c2cccnc2)C2CN(C(=O)OCc3ccccc3)CC=C12 (centres undefined),nt,10,11,0.9,0.18,2,nt
COc1cc(Cl)c(C)cc1NC(=O)CSc1ccc(NC(C)=O)cc1,-0.72,24,32,0.8,-0.83,14,nt
NS(=O)(=O)c1cccnc1Nc1cccc(Cl)c1Cl,-0.56,13,10,0.9,-0.044,-4,nt
COc1cccc(-c2nc(-c3ccccc3)no2)c1,-0.0074,8,1,0.9,-0.39,15,nt
Cc1nn(C)c(C)c1/C=N/N=C1\CCC2C3CCc4cc(O)ccc4C3CCC12C (centres undefined),0.29,10,98*,0.9,0.25,5,2
Cc1ccc(C(=O)N/N=C/c2cc(C)n(-c3ccc(Br)cc3)c2C)cc1[N+](=O)[O-],-0.74,1,10,1,0.48,19,nt
Cc1ccc(N2C(=O)c3ccc(C(=O)N4CCOCC4)cc3C2=O)cc1C,0.89,6,-2,0.9,0.29,-7,nt
COc1ccc(CNC(C)(C)C)cc1Cl,nt,0,-3,1,-0.018,-17,nt
Cc1ccc2c(c1)c(=O)c1c3n2CCN(C(=O)CCl)C3CC1 (centres undefined),0.29,15,100*,0.9,-0.013,5,57*
COc1ccc(CC2NCCC3(O)CCCCC23)cc1 (centres undefined),-0.95,0,68*,1,1,-9,-7
Cc1cc(F)c(F)c(C(=O)N2C(C)CCCC2C)c1Cl (centres undefined),-0.61,7,-3,0.9,0.6,-5,nt
O=C(O)c1ccc(N2CCCCC2)cc1,0.28,-5,-9,1,1.1,-2,nt

# Screening results as filed in PubChem BioAssay.
